{"source": "the EternaBench riboswitch data", "test_system": "MS2 coat protein", "assay": "apparent Kd, MS2 coat protein; higher = weaker binding; RNA-MaP array; tryptophan 2.4 mM where present", "method_in_brief": "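Designs were transcribed by stalled E. coli RNA polymerase on Illumina sequencing-chip clusters. They were titrated with SNAP-549-labelled MS2 coat protein from 0.7 or 1.5 nM, doubling to 3 µM, without and then with constant ligand. Buffer: 100 mM Tris-HCl pH 7.5, 80 mM KCl, 4 mM MgCl2, BSA, DTT, yeast tRNA, Tween-20. Green signal was normalised to red-channel RNA signal and control-cluster median Fmax. Apparent Kd is the median of filtered per-cluster binding-curve fits.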", "key": {"[1]": {"conditions": "designed as: OFF switch for tryptophan, no ligand"}, "[2]": {"conditions": "ligand present: tryptophan, designed as: OFF switch for tryptophan"}, "[3]": {"conditions": "designed as: ON switch for tryptophan, no ligand"}, "[4]": {"conditions": "ligand present: tryptophan, designed as: ON switch for tryptophan"}}, "data": [{"sequence": "UAUCGUCAGACGGCCGCCACUAGAACAUGAGGAUCACCCAUGUACCCGGUCCAUUCCUCAUUAACUAGGACCGGGUCUGACGAAU", "values": [{"measurement": "apparent Kd", "setting": "[1]", "value": 125, "unit": "nM"}, {"measurement": "apparent Kd", "setting": "[2]", "value": 30.2, "unit": "nM"}]}, {"sequence": "UAUCGUCAGACGGCCGCCACUAGAACAUGAGGAUCACCCAUGUACGGCCGCCCGGUAUGGGUGUCUAGGACCGGGUCUGACGAAU", "values": [{"measurement": "apparent Kd", "setting": "[1]", "value": 30.4, "unit": "nM"}, {"measurement": "apparent Kd", "setting": "[2]", "value": 39, "unit": "nM"}]}, {"sequence": "UCCUGCAGAGCGGCCGCCACUGUAUUGCGUGAGGAUGACCCAACAUGAGGAUCACCCAUGUUGUUUAGGACCGGGCUUGCCACGA", "values": [{"measurement": "apparent Kd", "setting": "[1]", "value": 14.2, "unit": "nM"}, {"measurement": "apparent Kd", "setting": "[2]", "value": 15.5, "unit": "nM"}]}, {"sequence": "UGGAGUAGGACGGCCGCCACUAUACAAUGUGUAUACAUGAGGAUCACCCAUGUAAUCCUCGGAGAUAGGACCGGGUCAAGUUGUG", "values": [{"measurement": "apparent Kd", "setting": "[1]", "value": 53.6, "unit": "nM"}, {"measurement": "apparent Kd", "setting": "[2]", "value": 50.5, "unit": "nM"}]}, {"sequence": "UGUAGUACCAGACAUGAGGAUCACCCAUGUCGAGGACCGGUACGGCCGCCACUCGGCAGUUUGCGUCCUCAGGUACUCCGGGUAA", "values": [{"measurement": "apparent Kd", "setting": "[1]", "value": 13, "unit": "nM"}, {"measurement": "apparent Kd", "setting": "[2]", "value": 15, "unit": "nM"}]}, {"sequence": "UGUCAGCGAAAGUUGACAUGCAGUGCCGGUCGAGGACCGGUACGGCCGCCACUCGAUCUCUCGUACAUGAGGAUCACCCAUGUCG", "values": [{"measurement": "apparent Kd", "setting": "[3]", "value": 13.4, "unit": "nM"}, {"measurement": "apparent Kd", "setting": "[4]", "value": 13.8, "unit": "nM"}]}, {"sequence": "UUAUAAGUACCGGUCCUCAGAUCCUCAUGACGAGGACCGGUACGGCCGCCACUCGAAACAUGAGGAUCACCCAUGUAAUAAUAAU", "values": [{"measurement": "apparent Kd", "setting": "[1]", "value": 24.2, "unit": "nM"}, {"measurement": "apparent Kd", "setting": "[2]", "value": 21.5, "unit": "nM"}]}, {"sequence": "UUCUUUGACGAUCUGGGUUUACCAGAUCGACGAGGACCGGUACGGCCGCCACUCGUGUUUUCUUUACAUGAGGAUCACCCAUGUU", "values": [{"measurement": "apparent Kd", "setting": "[3]", "value": 16.4, "unit": "nM"}, {"measurement": "apparent Kd", "setting": "[4]", "value": 15.6, "unit": "nM"}]}, {"sequence": "UUUGACGGCGAUCUGGGUUUACCAGAUCGGCGAGGACCGGUACGGCCGCCACUCGUGUUUCUUUGACAUGAGGAUCACCCAUGUA", "values": [{"measurement": "apparent Kd", "setting": "[3]", "value": 39.1, "unit": "nM"}, {"measurement": "apparent Kd", "setting": "[4]", "value": 18.4, "unit": "nM"}]}]}
